We go through 13 compounds from ChEMBL document CHEMBL2396571, “Synthesis and biological evaluation of C-glucosides with azulene rings as selective SGLT2 inhibitors for the treatment of type 2 diabetes mellitus: discovery of YM543” (Bioorg Med Chem, 2013).

Calls of active or inactive are those of the source. No cut-off for these calls is given here. A value given as a limit tells only on which side of the number the result lay.

The species named for one data set is Homo sapiens. Briefly: Selectivity ratio of IC50 for human SGLT1 to IC50 for human SGLT2.
In data set [1] the target is T1, Sodium/glucose cotransporter 2 (Homo sapiens, UniProt P31639).
T1 sequence (P31639 whole entry): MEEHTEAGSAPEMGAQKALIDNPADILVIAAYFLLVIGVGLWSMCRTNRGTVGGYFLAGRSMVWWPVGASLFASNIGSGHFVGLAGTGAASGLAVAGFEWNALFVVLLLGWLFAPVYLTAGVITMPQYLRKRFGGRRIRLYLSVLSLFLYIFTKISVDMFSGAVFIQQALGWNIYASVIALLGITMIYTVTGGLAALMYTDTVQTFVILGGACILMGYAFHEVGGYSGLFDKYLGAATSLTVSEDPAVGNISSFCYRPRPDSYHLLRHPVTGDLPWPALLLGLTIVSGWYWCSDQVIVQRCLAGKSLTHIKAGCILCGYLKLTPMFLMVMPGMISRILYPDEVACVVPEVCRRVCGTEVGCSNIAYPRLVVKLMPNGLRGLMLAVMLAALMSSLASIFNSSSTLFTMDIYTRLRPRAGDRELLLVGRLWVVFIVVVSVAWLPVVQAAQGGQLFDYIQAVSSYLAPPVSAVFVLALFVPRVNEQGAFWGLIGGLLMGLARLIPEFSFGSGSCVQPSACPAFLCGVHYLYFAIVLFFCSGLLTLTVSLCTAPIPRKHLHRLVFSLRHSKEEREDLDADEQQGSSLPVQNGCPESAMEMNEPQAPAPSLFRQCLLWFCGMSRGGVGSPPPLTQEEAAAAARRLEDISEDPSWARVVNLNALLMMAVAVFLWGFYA
Briefly: Inhibition of human SGLT2 expressed in CHO cells assessed as [14C]-methyl-alpha-D-glucopyranoside accumulation. It counts as cell-based.

Data set [2] relates to Mus musculus. Briefly: Antihyperglycemic activity in KK/Ay type-2 diabetic mouse model assessed as reduction of blood glucose level at 3 mg/kg, po measured for 8 hrs relative to vehicle-treated control. It counts as functional. Details: scale not given: the % may be the effect or the level left. The method, boiled down:
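KK/Ay mice in the fed condition were given a single oral dose (0.1–3 mg/kg). Blood glucose was followed over time, and suppression of glucose AUC was calculated relative to vehicle. Mean ± SEM, 6 animals per group.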

Data set [3] relates to Rattus norvegicus. Briefly: Antihyperglycemic activity in streptozotocin-induced type-1 diabetes mellitus rat model assessed as reduction of blood glucose level at 0.1 to 3 mg/kg, po measured for 8 hrs.
The test system of data set [4] is Rattus norvegicus. Briefly: Volume of distribution at steady state in Sprague-Dawley rat at 1 mg/kg, iv. It counts as ADME, organism-based. Further details: dose 1 mg/kg, route intravenous. To be noted: in vivo. The method, boiled down:
(§1)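 Male Sprague–Dawley rats, bought at 5–7 weeks of age. A single 1.0 mg/kg intravenous dose or a single 3 mg/kg oral dose was given. Plasma pharmacokinetic parameters were derived: T1/2, CLtot, Vdss, Cmax, Tmax, AUC(0–inf) and oral bioavailability F.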

Data set [5] in a line: Oral bioavailability in Sprague-Dawley rat at 3 mg/kg. It counts as ADME, organism-based. To be noted: in vivo. Summed up:
as §1

Data set [6] in a line: Half life in Sprague-Dawley rat at 1 mg/kg, iv. The format is ADME, organism-based. Details: dose 1 mg/kg, route intravenous. The note with it: in vivo. The method, boiled down:
as §1

Data set [7] is described as follows: Half life in Sprague-Dawley rat at 3 mg/kg, po. It counts as ADME, organism-based. Details: dose 3 mg/kg, route oral. To be noted: in vivo. The method, boiled down:
as §1

Data set [8] in a line: Ratio of drug level in kidney to plasma in Sprague-Dawley rat at 1 mg/kg, iv and 3 mg/kg, po. The format is ADME, organism-based. The method, boiled down:
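Male Sprague–Dawley rats received a single 1.0 mg/kg iv or a single 3 mg/kg oral dose. Drug concentration in kidney was compared with that in plasma.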

Data set [9] in a line: AUC (0 to infinity) in Sprague-Dawley rat at 1 mg/kg, iv. It counts as ADME, organism-based. To be noted: plasma. Details: time infinity, dose 1 mg/kg, route intravenous. The method, boiled down:
as §1

Data set [10] concerns Mus musculus. Briefly: Antihyperglycemic activity in po dosed KK/Ay type-2 diabetic mouse model assessed as increase in urinary glucose excretion measured over 24 hrs. To be noted: Urine. The format is functional, organism-based.
The test system of data set [11] is Mus musculus. The data set can be described thus: Antihyperglycemic activity in KK/Ay type-2 diabetic mouse model assessed as increase in urinary glucose excretion at => 0.3 mg/kg, po measured over 12 hrs. The format is functional, organism-based. To be noted: Urine. Details: dose 0.3 mg/kg.
A short description of data set [12]: Cmax in Sprague-Dawley rat at 3 mg/kg, po. It counts as ADME, organism-based. Details: dose 3 mg/kg, route oral. To be noted: in vivo. The method, boiled down:
as §1

Data set [13] is described as follows: Tmax in Sprague-Dawley rat at 3 mg/kg, po. The format is ADME, organism-based. Further details: dose 3 mg/kg, route oral. The note with it: in vivo. Summed up: as §1

As for `OC[C@H]1O[C@@H](c2cccc(Cc3ccc4cccc-4cc3)c2)[C@H](O)[C@@H](O)[C@@H]1O`, in the data set listed under Homo sapiens, the Ratio IC50 worked out at 230.

Turning to `COc1ccc(Cc2cc3cccccc-3c2)cc1[C@@H]1O[C@H](CO)[C@@H](O)[C@H](O)[C@H]1O`, the Ratio IC50 in the data set filed under Homo sapiens came out at 2100.

As usually defined, the IC50 is the concentration at which inhibition is half-maximal. Consider `OC[C@H]1O[C@@H](c2ccc(Cl)c(Cc3cc4cccccc-4c3)c2)[C@H](O)[C@@H](O)[C@@H]1O`, for which the Ratio IC50 in the data set filed under Homo sapiens is 140. Besides, the IC50 in [1] worked out at 7.9 nM.

For the compound `Cc1cc(Cc2cccc([C@@H]3O[C@H](CO)[C@@H](O)[C@H](O)[C@H]3O)c2)c2cccccc1-2`, in [1], the half-maximal inhibitory concentration (IC50) was determined as 44000 nM.

`CCc1c(Cc2cccc([C@@H]3O[C@H](CO)[C@@H](O)[C@H](O)[C@H]3O)c2)cc2cccccc1-2`: in the data set filed under Homo sapiens, the Ratio IC50 is over 1.9. Moreover, in data set [1], the IC50 turned out to be 5200 nM.

With `OC[C@H]1O[C@@H](c2ccc(F)c(Cc3cc4cccccc-4c3)c2)[C@H](O)[C@@H](O)[C@@H]1O`, in the data set listed under Homo sapiens, the Ratio IC50 was determined as 610. Also, the IC50 in [1] turned out to be 14 nM.

`COc1ccc([C@@H]2O[C@H](CO)[C@@H](O)[C@H](O)[C@H]2O)cc1Cc1cc2cccccc-2c1`: the Ratio IC50 in the data set listed under Homo sapiens stood at 35. For the same compound, the IC50 in [1] was 17 nM.

With `OC[C@H]1O[C@@H](c2cccc(Cc3cc4cccccc-4c3)c2)[C@H](O)[C@@H](O)[C@@H]1O`, in the data set filed under Homo sapiens, the Ratio IC50 worked out at 590.

For the compound `CC(=O)c1c(Cc2cccc([C@@H]3O[C@H](CO)[C@@H](O)[C@H](O)[C@H]3O)c2)cc2cccccc1-2`, the Ratio IC50 in the data set filed under Homo sapiens was over 0.8. Further, the IC50 in data set [1] was found to be 12000 nM.

As usually defined, the Vdss is a proportionality between amount in the body and measured concentration, not a real space. Broadly, the bioavailability is the share of a dose that reaches the circulation, judged against a reference dose that is usually intravenous. What is called half-life is how long it takes for the measured level to halve. Usually Kp stands for tissue or fluid exposure divided by exposure in the circulation. The AUC(0-inf) is total exposure, with the tail of the curve extrapolated. Broadly, the Cmax is the highest concentration seen after dosing. For orientation: Tmax means the time at which the peak concentration occurs. As to `OC[C@H]1O[C@@H](c2cc(Cc3cc4cccccc-4c3)ccc2O)[C@H](O)[C@@H](O)[C@@H]1O` [YM-543 FREE ACID], the Ratio IC50 in the data set listed under Homo sapiens was 280. Besides, the Activity with Mus musculus [2] was 56%; in the data set with Mus musculus [10], “Dose-dependent effect”. The outcome with Rattus norvegicus [3] and in the data set on Mus musculus [11] was Active. This compound showed a Vdss with Rattus norvegicus [4] of 3.36 L/kg. In [5], the bioavailability came out at 29%. In addition, the half-life was 54 min in [6] and 78 min in data set [7]. In addition, the Kp in [8] stood at 23. In addition, in [9], the AUC(0-inf) is 403 ng·h/mL. This compound yielded a Cmax in data set [12] of 101 ng/mL. Moreover, the time of peak concentration (Tmax) in data set [13] turned out to be 30 min.

Turning to `OC[C@H]1O[C@@H](c2cc(Cc3cc4cccccc-4c3)ccc2Cl)[C@H](O)[C@@H](O)[C@@H]1O`, in the data set listed under Homo sapiens, the Ratio IC50 is 200. Further, the IC50 in data set [1] stood at 70 nM.

For `OC[C@H]1O[C@@H](c2cc(Cc3cc4cccccc-4c3)ccc2F)[C@H](O)[C@@H](O)[C@@H]1O`, the Ratio IC50 in the data set listed under Homo sapiens stood at 123. Moreover, in data set [1], the IC50 was determined as 39 nM.

For the compound `OC[C@H]1O[C@@H](c2cccc(Cc3cc4cccccc-4c3Cc3ccccc3)c2)[C@H](O)[C@@H](O)[C@@H]1O`, the Ratio IC50 in the data set filed under Homo sapiens was over 10. In addition, the IC50 in data set [1] stood at 970 nM.
